Laboratory results as given in ChEMBL document CHEMBL4680306, “The 3-D conformational shape of N-naphthyl-cyclopenta[d]pyrimidines affects their potency as microtubule targeting agents and their antitumor activity” (Bioorg Med Chem, 2021).
The source made the active and inactive calls. The calls are words filed in the database; no cut-off is given here.

Key:
[1] = Induction of microtubule depolymerisation in rat A-10 cell line measured after 18 hrs by indirect immunofluorescence method; conditions: a10
Method in brief: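 Rat A-10 cells, chosen because they arrest in interphase without significant mitotic accumulation, were exposed to compounds for 18 h. Cellular microtubules were then visualized by indirect immunofluorescence. EC50 values come from at least three independent experiments.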

Bos taurus [2] = species on record: Bos taurus; assay: Inhibition of [3H]colchicine binding to bovine tubulin at 5 uM measured after 10 mins by scintillation counting
Method in brief: (§1)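 Purified bovine brain tubulin at 1.0 µM was mixed with 5.0 µM [3H]colchicine and inhibitor, plus components that stabilize colchicine binding, in 5% DMSO; tubulin was added last, on ice. Binding ran 10 min at 37 °C and was stopped with ice water. Mixtures were filtered through stacked DEAE-cellulose filters, and bound radiolabel was measured by scintillation counting.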

Bos taurus [3] = species on record: Bos taurus; assay: Inhibition of [3H]colchicine binding to bovine tubulin at 1 uM measured after 10 mins by scintillation counting; method in brief: as §1
HeLa = assay: Antiproliferative activity against human HeLa cells assessed as decrease in cell growth measured after 48 hrs by SRB method; assay type: functional, cell-based
[4] = Relative resistance, ratio of IC50 for inhibition of beta3 Tubulin (unknown origin) expressed in human HeLa cell line assessed as inhibition of cell proliferation to IC50 antiproliferative activity against human HeLa cells
SK-OV-3 = assay: Antiproliferative activity against human SK-OV-3 cells assessed as decrease in cell growth measured after 48 hrs by SRB method; assay type: functional, cell-based; conditions: SK-OV-3, 48 h
[5] = Relative resistance, ratio of IC50 for antiproliferative activity against human SK-OV-3 MDR-1-6/6 cells expressing Pgp to IC50 antiproliferative activity against human SK-OV-3 cells; assay type: functional
U-251 = assay: Antitumour activity against human U251 cells xenografted in NCr athymic nude nu/nu mouse assessed as decrease in tumour growth at 17.5 mg/kg twice in a week; assay type: functional, organism-based
A549 = assay: Cytotoxicity against human A549 cells assessed as inhibition of cell growth measured after 48 hrs by SRB assay; assay type: functional
HOP-62 = assay: Cytotoxicity against human HOP-62 cells assessed as inhibition of cell growth measured after 48 hrs by SRB assay; assay type: functional
HOP-92 = assay: Cytotoxicity against human HOP-92 cells assessed as inhibition of cell growth measured after 48 hrs by SRB assay; assay type: functional
NCI-H23 = assay: Cytotoxicity against human NCI-H23 cells assessed as inhibition of cell growth measured after 48 hrs by SRB assay; assay type: functional
NCI-H522 = assay: Cytotoxicity against human NCI-H522 cells assessed as inhibition of cell growth measured after 48 hrs by SRB assay; assay type: functional
SF-268 = assay: Cytotoxicity against human SF-268 cells assessed as inhibition of cell growth measured after 48 hrs by SRB assay; assay type: functional
SF-539 = assay: Cytotoxicity against human SF-539 cells assessed as inhibition of cell growth measured after 48 hrs by SRB assay; assay type: functional
SNB-19 = assay: Cytotoxicity against human SNB-19 cells assessed as inhibition of cell growth measured after 48 hrs by SRB assay; assay type: functional
SNB-75 = assay: Cytotoxicity against human SNB-75 cells assessed as inhibition of cell growth measured after 48 hrs by SRB assay; assay type: functional
ACHN = assay: Cytotoxicity against human ACHN cells assessed as inhibition of cell growth measured after 48 hrs by SRB assay; assay type: functional
CAKI-1 = assay: Cytotoxicity against human CAKI-1 cells assessed as inhibition of cell growth measured after 48 hrs by SRB assay; assay type: functional
RXF 393 = assay: Cytotoxicity against human RXF 393 cells assessed as inhibition of cell growth measured after 48 hrs by SRB assay; assay type: functional
COLO 205 = assay: Cytotoxicity against human COLO 205 cells assessed as inhibition of cell growth measured after 48 hrs by SRB assay; assay type: functional
HCC 2998 = assay: Cytotoxicity against human HCC 2998 cells assessed as inhibition of cell growth measured after 48 hrs by SRB assay; assay type: functional
HT-29 = assay: Cytotoxicity against human HT-29 cells assessed as inhibition of cell growth measured after 48 hrs by SRB assay; assay type: functional
SW-620 = assay: Cytotoxicity against human SW-620 cells assessed as inhibition of cell growth measured after 48 hrs by SRB assay; assay type: functional
OVCAR-3 = assay: Cytotoxicity against human OVCAR-3 cells assessed as inhibition of cell growth measured after 48 hrs by SRB assay; assay type: functional
OVCAR-5 = assay: Cytotoxicity against human OVCAR-5 cells assessed as inhibition of cell growth measured after 48 hrs by SRB assay; assay type: functional
Malme-3M = assay: Cytotoxicity against human Malme-3M cells assessed as inhibition of cell growth measured after 48 hrs by SRB assay; assay type: functional
M14 = assay: Cytotoxicity against human M14 cells assessed as inhibition of cell growth measured after 48 hrs by SRB assay; assay type: functional
MDA-MB-435 = assay: Cytotoxicity against human MDA-MB-435 cells assessed as inhibition of cell growth measured after 48 hrs by SRB assay; assay type: functional
SK-MEL-2 = assay: Cytotoxicity against human SK-MEL-2 cells assessed as inhibition of cell growth measured after 48 hrs by SRB assay; assay type: functional
SK-MEL-28 = assay: Cytotoxicity against human SK-MEL-28 cells assessed as inhibition of cell growth measured after 48 hrs by SRB assay; assay type: functional
UACC-62 = assay: Cytotoxicity against human UACC-62 cells assessed as inhibition of cell growth measured after 48 hrs by SRB assay; assay type: functional
PC-3 = assay: Cytotoxicity against human PC-3 cells assessed as inhibition of cell growth measured after 48 hrs by SRB assay; assay type: functional
DU-145 = assay: Cytotoxicity against human DU-145 cells assessed as inhibition of cell growth measured after 48 hrs by SRB assay; assay type: functional
MCF7 = assay: Cytotoxicity against human MCF7 cells assessed as inhibition of cell growth measured after 48 hrs by SRB assay; assay type: functional
Hs-578T = assay: Cytotoxicity against human Hs-578T cells assessed as inhibition of cell growth measured after 48 hrs by SRB assay; assay type: functional
BT-549 = assay: Cytotoxicity against human BT-549 cells assessed as inhibition of cell growth measured after 48 hrs by SRB assay; assay type: functional
CCRF-CEM = assay: Cytotoxicity against human CCRF-CEM cells assessed as inhibition of cell growth measured after 48 hrs by SRB assay; assay type: functional
RPMI-8226 = assay: Cytotoxicity against human RPMI-8226 cells assessed as inhibition of cell growth measured after 48 hrs by SRB assay; assay type: functional
[6] = Toxicity in NCr athymic nude nu/nu mouse xenografted human U251 cells assessed as body weight change at 50 mg/kg once in a week relative to temozolomide; assay type: organism-based; conditions: in vivo, 17.5 mg/kg, 168 h, in the assay text read “17.5 mg/kg twice in a week” for “50 mg/kg once in a week”
Method in brief: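 NCr athymic nu/nu nude mice (8 wk; equal numbers of males and females) received 500,000 U251 glioma cells in the lateral flank. Once tumors were visible, mice were dosed with carrier (5% DMSO, 5% Kolliphor-15, 90% normal saline), temozolomide at 50 mg/kg/wk, or test compound at 17.5 mg/kg twice weekly until the end of the study. Body weight was monitored and tumors were caliper-measured twice weekly; n=6–8.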

## COc1cccc2cc(N(C)c3nc(C)nc4c3CCC4)ccc12
[1]
  EC50: 4.5 nM
Bos taurus [2]
  inhibition: 98%
Bos taurus [3]
  inhibition: 86%
HeLa
  IC50: 3.4 nM
[4]
  Ratio IC50: 0.8
SK-OV-3
  IC50: 2.7 nM
[5]
  Ratio IC50: 2.1
U-251
  inhibition: Active
A549
  GI50: < 10 nM
HOP-62
  GI50: < 10 nM
HOP-92
  GI50: 28.5 nM
NCI-H23
  GI50: < 10 nM
NCI-H522
  GI50: < 10 nM
SF-268
  GI50: < 10 nM
SF-539
  GI50: < 10 nM
SNB-19
  GI50: < 10 nM
SNB-75
  GI50: 1890 nM
ACHN
  GI50: < 10 nM
CAKI-1
  GI50: < 10 nM
RXF 393
  GI50: < 10 nM
COLO 205
  GI50: < 10 nM
HCC 2998
  GI50: < 10 nM
HT-29
  GI50: < 10 nM
SW-620
  GI50: < 10 nM
OVCAR-3
  GI50: < 10 nM
OVCAR-5
  GI50: < 10 nM
Malme-3M
  GI50: 11500 nM
M14
  GI50: < 10 nM
MDA-MB-435
  GI50: < 10 nM
SK-MEL-2
  GI50: < 10 nM
SK-MEL-28
  GI50: 5630 nM
UACC-62
  GI50: 1490 nM
PC-3
  GI50: < 10 nM
DU-145
  GI50: < 10 nM
MCF7
  GI50: < 10 nM
Hs-578T
  GI50: < 10 nM
BT-549
  GI50: < 10 nM
CCRF-CEM
  GI50: < 10 nM
RPMI-8226
  GI50: < 10 nM
[6]
  Activity: Non-Toxic
